In brackets after ≈: the same amount, converted by molar mass.
Assays:
[1] = Activation of Inward rectifier potassium channel in human atrial myocytes; type: cell-based; conditions: Cardiac atrium
[2] = molecular target: P2Y purinoceptor (Rattus norvegicus); experiment: Binding affinity to P2Y purinoceptor (rat) by [35S]dATPalphaS competitive binding assay; conditions: read-out: IC50
Rattus norvegicus [3] = organism: Rattus norvegicus; experiment: Toxicity in telemeterized rat assessed as effect on cardiovascular function; type: organism-based, Heart; conditions: in vivo
[4] = molecular target: T1, Sphingosine 1-phosphate receptor 1 (Homo sapiens, UniProt P21453); experiment: Agonist activity at human S1P1 receptor assessed as cAMP accumulation by HTRF assay; type: functional
T1 sequence (P21453 whole entry): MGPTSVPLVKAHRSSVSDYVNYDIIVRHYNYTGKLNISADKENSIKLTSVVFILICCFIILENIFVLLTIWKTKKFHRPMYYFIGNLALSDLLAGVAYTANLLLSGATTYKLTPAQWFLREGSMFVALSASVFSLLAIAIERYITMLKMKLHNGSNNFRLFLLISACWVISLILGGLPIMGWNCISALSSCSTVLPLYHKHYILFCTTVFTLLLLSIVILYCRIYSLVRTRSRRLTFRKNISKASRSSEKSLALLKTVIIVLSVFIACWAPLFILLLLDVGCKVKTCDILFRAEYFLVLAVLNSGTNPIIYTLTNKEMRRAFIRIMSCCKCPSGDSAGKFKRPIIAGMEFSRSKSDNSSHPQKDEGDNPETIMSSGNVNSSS
Outline: (§1)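 S1P1 engagement measured as cyclase activity in a homogeneous time-resolved fluorescence (HTRF) assay.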

[5] = molecular target: Sphingosine 1-phosphate receptor 1 (Rattus norvegicus, UniProt P48303); experiment: Agonist activity at rat S1P1 receptor assessed as cAMP accumulation by HTRF assay; type: functional; outline: as §1
Sequence of Sphingosine 1-phosphate receptor 1 (Rattus norvegicus, UniProt P48303) (P48303 whole entry): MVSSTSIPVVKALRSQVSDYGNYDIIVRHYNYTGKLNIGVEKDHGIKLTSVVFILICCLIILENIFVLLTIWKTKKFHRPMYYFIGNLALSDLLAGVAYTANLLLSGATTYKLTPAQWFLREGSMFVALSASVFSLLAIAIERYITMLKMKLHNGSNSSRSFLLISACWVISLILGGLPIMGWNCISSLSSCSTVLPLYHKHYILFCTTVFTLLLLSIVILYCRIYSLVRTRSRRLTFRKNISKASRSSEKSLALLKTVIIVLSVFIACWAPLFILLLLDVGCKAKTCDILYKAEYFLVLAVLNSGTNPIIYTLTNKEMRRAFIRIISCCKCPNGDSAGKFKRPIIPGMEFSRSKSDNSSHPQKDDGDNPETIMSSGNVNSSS

[6] = molecular target: T2, Sphingosine 1-phosphate receptor 5 (Homo sapiens, UniProt Q9H228); experiment: Agonist activity at human S1P5 receptor by beta-arrestin recruitment assay
T2 sequence (Q9H228 whole entry): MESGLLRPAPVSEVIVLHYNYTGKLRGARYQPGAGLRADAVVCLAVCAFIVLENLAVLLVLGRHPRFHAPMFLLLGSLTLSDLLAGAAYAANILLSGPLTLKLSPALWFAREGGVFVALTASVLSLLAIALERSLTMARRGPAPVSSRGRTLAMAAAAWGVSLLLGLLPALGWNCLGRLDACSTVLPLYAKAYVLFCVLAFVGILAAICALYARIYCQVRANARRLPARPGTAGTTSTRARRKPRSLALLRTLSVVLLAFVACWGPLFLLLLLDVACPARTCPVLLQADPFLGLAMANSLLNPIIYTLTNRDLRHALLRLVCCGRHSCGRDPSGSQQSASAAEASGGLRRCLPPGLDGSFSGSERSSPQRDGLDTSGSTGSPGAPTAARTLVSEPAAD

Rattus norvegicus [7] = organism: Rattus norvegicus; experiment: Reduction in lymphocyte count in Sprague-Dawley rat; type: functional, organism-based
Outline: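 A PK/PD model relating plasma drug concentration to circulating lymphocyte counts was used to derive the plasma concentration that reduces lymphocytes by 50% (LL IC50, ng/mL).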

[8] = molecular target: T2, Sphingosine 1-phosphate receptor 5; experiment: Agonist activity at human S1P5 receptor by beta-arrestin recruitment assay relative to S1P
[9] = molecular target: T1, Sphingosine 1-phosphate receptor 1; experiment: Agonist activity at human S1P1 receptor assessed as cAMP accumulation by HTRF assay relative to S1P; type: functional
[10] = Tmax in Sprague-Dawley rat at 1 mg/kg, po; type: ADME, organism-based; design: dose 1 mg/kg, route oral; conditions: in vivo
[11] = Systemic clearance in Sprague-Dawley rat at 1 mg/kg, iv; type: ADME, organism-based; design: dose 1 mg/kg, route intravenous; conditions: in vivo
[12] = Cmax in Sprague-Dawley rat at 1 mg/kg, po; type: ADME, organism-based; design: dose 1 mg/kg, route oral; conditions: in vivo
[13] = molecular target: T3, Sphingosine 1-phosphate receptor 4 (Homo sapiens, UniProt O95977); experiment: Agonist activity at human S1P4 receptor by beta-arrestin recruitment assay
T3 sequence (O95977 whole entry): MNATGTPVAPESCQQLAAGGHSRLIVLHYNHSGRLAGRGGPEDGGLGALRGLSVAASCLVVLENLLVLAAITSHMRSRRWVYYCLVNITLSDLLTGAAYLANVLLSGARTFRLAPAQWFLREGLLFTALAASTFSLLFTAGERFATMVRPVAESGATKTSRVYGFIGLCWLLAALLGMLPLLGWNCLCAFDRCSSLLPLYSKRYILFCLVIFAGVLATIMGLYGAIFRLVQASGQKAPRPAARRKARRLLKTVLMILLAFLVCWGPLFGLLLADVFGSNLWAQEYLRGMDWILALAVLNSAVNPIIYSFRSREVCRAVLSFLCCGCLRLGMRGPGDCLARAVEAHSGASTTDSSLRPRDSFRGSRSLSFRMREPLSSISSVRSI

[14] = molecular target: T4, Sphingosine 1-phosphate receptor 4 (Homo sapiens) (UniProt O95977); experiment: Agonist activity at human S1P4 receptor by beta-arrestin recruitment assay relative to S1P
T4 sequence (whole entry): T3 sequence (O95977 whole entry)

[15] = AUC (0 to infinity) in Sprague-Dawley rat at 1 mg/kg, iv or at 1 mg/kg, po; type: ADME, organism-based; conditions: plasma
[16] = Elimination half life in Sprague-Dawley rat at 1 mg/kg, po; type: ADME, organism-based; design: dose 1 mg/kg, route oral; conditions: in vivo, read-out: beta t1/2 (converted)
[17] = molecular target: Sphingosine 1-phosphate receptor 1 (Rattus norvegicus) (UniProt P48303); experiment: Agonist activity at rat S1P1 receptor assessed as cAMP accumulation by HTRF assay relative to S1P; type: functional
Sequence of Sphingosine 1-phosphate receptor 1 (Rattus norvegicus) (P48303 whole entry): as the sequence (P48303 whole entry) above

[18] = molecular target: Sphingosine 1-phosphate receptor 2 (Homo sapiens, UniProt O95136); experiment: Agonist activity at human S1P2 receptor by beta-arrestin recruitment assay
Sequence of Sphingosine 1-phosphate receptor 2 (O95136 whole entry): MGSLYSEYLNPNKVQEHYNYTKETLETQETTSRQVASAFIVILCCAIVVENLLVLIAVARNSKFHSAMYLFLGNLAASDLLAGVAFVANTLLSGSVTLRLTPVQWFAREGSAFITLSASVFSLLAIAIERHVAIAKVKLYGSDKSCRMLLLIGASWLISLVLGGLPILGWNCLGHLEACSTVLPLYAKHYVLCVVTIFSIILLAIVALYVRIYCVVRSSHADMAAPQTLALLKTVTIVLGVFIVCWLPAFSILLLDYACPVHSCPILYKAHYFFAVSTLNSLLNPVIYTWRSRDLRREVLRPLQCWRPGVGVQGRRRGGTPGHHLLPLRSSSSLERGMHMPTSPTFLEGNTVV

[19] = molecular target: Sphingosine 1-phosphate receptor 1 (Macaca mulatta) (UniProt H9EUW9); experiment: Agonist activity at monkey S1P1 receptor assessed as cAMP accumulation by HTRF assay relative to S1P; type: functional
Sequence of Sphingosine 1-phosphate receptor 1 (Macaca mulatta) (H9EUW9 as listed by the source): as the sequence (P21453 whole entry) above, with P3S, H12L, I37T, K41R, S189P, I241M, E365D counted along it

[20] = molecular target: T1, Sphingosine 1-phosphate receptor 1; experiment: Agonist activity at human S1P1 receptor by beta-arrestin recruitment assay
[21] = molecular target: Sphingosine-1-phosphate receptor 1 (Canis lupus familiaris) (UniProt W5VNF7); experiment: Agonist activity at dog S1P1 receptor assessed as cAMP accumulation by HTRF assay relative to S1P; type: functional
Sequence of Sphingosine-1-phosphate receptor 1 (Canis lupus familiaris) (W5VNF7 as listed by the source): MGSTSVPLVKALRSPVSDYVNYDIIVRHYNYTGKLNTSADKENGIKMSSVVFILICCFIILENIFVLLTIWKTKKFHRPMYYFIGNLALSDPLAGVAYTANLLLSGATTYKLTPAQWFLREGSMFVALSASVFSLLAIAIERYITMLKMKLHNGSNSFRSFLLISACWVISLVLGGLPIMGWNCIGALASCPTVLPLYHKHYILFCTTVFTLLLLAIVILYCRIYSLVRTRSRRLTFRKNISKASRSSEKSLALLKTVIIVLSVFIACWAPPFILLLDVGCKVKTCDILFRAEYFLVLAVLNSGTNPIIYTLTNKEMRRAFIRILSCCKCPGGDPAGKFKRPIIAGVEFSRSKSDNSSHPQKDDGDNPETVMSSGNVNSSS

Cytochrome P450 2C9 = Cytochrome P450 2C9 (Homo sapiens, UniProt P11712); experiment: Inhibition of CYP2C9 (unknown origin); type: ADME
Sequence of Cytochrome P450 2C9 (P11712 whole entry): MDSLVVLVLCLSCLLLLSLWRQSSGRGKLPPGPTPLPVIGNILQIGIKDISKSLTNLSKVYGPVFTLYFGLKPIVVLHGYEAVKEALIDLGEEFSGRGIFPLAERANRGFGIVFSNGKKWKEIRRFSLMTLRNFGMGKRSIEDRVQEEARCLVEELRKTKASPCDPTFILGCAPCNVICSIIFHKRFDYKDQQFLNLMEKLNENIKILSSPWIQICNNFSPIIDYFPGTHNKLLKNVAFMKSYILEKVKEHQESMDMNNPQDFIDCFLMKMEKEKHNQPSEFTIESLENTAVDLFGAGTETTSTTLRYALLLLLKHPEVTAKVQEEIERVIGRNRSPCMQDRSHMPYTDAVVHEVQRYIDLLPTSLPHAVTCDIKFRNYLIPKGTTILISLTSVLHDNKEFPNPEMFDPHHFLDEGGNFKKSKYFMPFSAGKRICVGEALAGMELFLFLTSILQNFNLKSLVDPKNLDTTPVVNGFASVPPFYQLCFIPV

[22] = molecular target: Sphingosine 1-phosphate receptor 1 (Mus musculus) (UniProt O08530); experiment: Agonist activity at mouse S1P1 receptor assessed as cAMP accumulation by HTRF assay relative to S1P; type: functional
Sequence of Sphingosine 1-phosphate receptor 1 (Mus musculus) (O08530 whole entry): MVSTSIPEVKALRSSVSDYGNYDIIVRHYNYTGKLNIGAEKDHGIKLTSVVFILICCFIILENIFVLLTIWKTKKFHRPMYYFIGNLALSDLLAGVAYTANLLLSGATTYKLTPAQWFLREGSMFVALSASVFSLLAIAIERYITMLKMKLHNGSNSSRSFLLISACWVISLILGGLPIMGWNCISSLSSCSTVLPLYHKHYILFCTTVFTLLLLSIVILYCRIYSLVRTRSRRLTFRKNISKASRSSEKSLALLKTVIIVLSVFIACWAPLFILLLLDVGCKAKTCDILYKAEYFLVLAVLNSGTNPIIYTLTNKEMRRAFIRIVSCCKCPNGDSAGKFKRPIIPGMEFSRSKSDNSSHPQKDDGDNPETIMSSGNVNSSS

[23] = Oral bioavailability in Sprague-Dawley rat at 1 mg/kg; type: ADME, organism-based; conditions: in vivo
[24] = Volume of distribution at steady state in Sprague-Dawley rat at 1 mg/kg, iv; type: ADME, organism-based; design: dose 1 mg/kg, route intravenous; conditions: in vivo, read-out: Vdss
[25] = molecular target: Sphingosine 1-phosphate receptor 3 (Homo sapiens, UniProt Q99500); experiment: Agonist activity at human S1P3 receptor by beta-arrestin recruitment assay
Sequence of Sphingosine 1-phosphate receptor 3 (Q99500 whole entry): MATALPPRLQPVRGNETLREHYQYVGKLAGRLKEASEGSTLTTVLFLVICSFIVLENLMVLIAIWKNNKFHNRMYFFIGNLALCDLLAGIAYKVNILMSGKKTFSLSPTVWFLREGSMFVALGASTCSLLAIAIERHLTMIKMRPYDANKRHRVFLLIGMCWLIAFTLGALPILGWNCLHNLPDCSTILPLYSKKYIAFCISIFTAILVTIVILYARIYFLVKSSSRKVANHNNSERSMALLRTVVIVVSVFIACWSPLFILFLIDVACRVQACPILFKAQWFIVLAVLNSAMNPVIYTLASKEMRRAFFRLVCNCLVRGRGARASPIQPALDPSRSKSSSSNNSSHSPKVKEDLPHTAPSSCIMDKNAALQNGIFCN

[26] = molecular target: Sphingosine 1-phosphate receptor 1 (Mus musculus, UniProt O08530); experiment: Agonist activity at mouse S1P1 receptor assessed as cAMP accumulation by HTRF assay; type: functional; outline: as §1
Sequence of Sphingosine 1-phosphate receptor 1 (Mus musculus, UniProt O08530) (O08530 whole entry): as the sequence (O08530 whole entry) above

[27] = molecular target: Sphingosine-1-phosphate receptor 1 (Canis lupus familiaris, UniProt W5VNF7); experiment: Agonist activity at dog S1P1 receptor assessed as cAMP accumulation by HTRF assay; type: functional; outline: as §1
Sequence of Sphingosine-1-phosphate receptor 1 (W5VNF7 whole entry): as the sequence (W5VNF7 as listed by the source) above

[28] = Ratio of drug level in brain to plasma in Sprague-Dawley rat; type: ADME; conditions: read-out: BPR
Outline: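 Abbreviated rat CNS distribution: a single 1.0 mg/kg oral dose, with brain and plasma drug levels measured over 6 h. Brain-to-plasma ratio derived from these levels.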

[29] = molecular target: Voltage-gated inwardly rectifying potassium channel KCNH2 (Homo sapiens, UniProt Q12809); experiment: Binding affinity to human ERG
Sequence of Voltage-gated inwardly rectifying potassium channel KCNH2 (Q12809 whole entry): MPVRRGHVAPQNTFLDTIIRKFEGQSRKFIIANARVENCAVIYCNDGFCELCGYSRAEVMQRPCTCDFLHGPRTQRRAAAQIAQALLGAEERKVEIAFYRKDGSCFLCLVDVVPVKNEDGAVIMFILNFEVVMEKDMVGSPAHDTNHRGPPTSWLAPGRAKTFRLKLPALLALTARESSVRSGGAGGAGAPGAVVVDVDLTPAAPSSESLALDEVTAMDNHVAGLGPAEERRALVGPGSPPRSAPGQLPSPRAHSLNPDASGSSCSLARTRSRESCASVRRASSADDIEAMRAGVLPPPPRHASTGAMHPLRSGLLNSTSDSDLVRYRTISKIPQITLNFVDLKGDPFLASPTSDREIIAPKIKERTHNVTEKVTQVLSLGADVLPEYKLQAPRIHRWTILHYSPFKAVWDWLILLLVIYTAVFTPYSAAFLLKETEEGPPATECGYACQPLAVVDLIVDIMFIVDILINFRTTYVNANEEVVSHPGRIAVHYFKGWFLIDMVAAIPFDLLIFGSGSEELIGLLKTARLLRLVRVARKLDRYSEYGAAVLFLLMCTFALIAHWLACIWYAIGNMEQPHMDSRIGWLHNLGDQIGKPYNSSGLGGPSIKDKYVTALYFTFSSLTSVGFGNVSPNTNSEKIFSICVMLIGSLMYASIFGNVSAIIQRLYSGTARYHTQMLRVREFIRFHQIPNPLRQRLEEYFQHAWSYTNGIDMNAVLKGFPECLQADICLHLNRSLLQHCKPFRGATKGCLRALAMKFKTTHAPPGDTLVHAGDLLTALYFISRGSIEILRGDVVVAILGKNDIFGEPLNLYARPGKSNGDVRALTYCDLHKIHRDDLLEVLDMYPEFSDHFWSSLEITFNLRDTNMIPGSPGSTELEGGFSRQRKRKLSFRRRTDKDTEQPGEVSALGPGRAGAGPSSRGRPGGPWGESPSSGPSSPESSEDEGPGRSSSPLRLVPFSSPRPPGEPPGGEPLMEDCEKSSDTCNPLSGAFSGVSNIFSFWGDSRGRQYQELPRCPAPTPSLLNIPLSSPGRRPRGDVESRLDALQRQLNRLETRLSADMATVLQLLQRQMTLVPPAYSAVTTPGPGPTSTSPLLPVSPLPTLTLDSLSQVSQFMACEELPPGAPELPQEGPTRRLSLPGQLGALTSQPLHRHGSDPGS

[30] = molecular target: Sphingosine 1-phosphate receptor 1 (Macaca mulatta, UniProt H9EUW9); experiment: Agonist activity at monkey S1P1 receptor assessed as cAMP accumulation by HTRF assay; type: functional; outline: as §1
Sequence of Sphingosine 1-phosphate receptor 1 (Macaca mulatta, UniProt H9EUW9) (H9EUW9 whole entry): as the sequence (P21453 whole entry) above, with P3S, H12L, I37T, K41R, S189P, I241M, E365D counted along it

[31] = molecular target: T1, Sphingosine 1-phosphate receptor 1; experiment: Agonist activity at human S1P1 receptor by beta-arrestin recruitment assay relative to S1P

CCCCCCCCCCCCC/C=C/[C@@H](O)[C@@H](N)COP(=O)(O)O
EC50 [1]: 2.1 nM

CC(C)Oc1ccc(COc2ccc3c(c2)c(Cl)c2n3CC[C@@H]2CC(=O)O)cc1C#N
IC50 [2]: 390 nM
Activity (Rattus norvegicus [3]): Non-toxic
EC50 [4]: 0.025 nM
EC50 [5]: 0.072 nM
EC50 [6]: 47 nM
IC50 (Rattus norvegicus [7]): 0.0104 mg/L (≈ 0.0237 µM)
Emax [8]: 84%
Emax [9]: 94%
Tmax [10]: 4 h
clearance [11]: 0.192 L/h/kg
Cmax [12]: 0.618 µg/mL
EC50 [13]: 8600 nM
Emax [14]: 85%
AUC(0-inf) [15]: 4.21 µg·h/mL
half-life [16]: 3.44 h
Emax [17]: 93%
EC50 [18]: > 10000 nM
Emax [19]: 96%
EC50 [20]: 0.63 nM
Emax [21]: 66%
IC50 (Cytochrome P450 2C9): 8500 nM
Emax [22]: 104%
bioavailability [23]: 76.4%
Vd [24]: 0.9 L/kg
EC50 [25]: > 10000 nM
EC50 [26]: 0.05 nM
EC50 [27]: 0.049 nM
Kp [28]: 0.09
Activity [29]: Not Active
EC50 [30]: 0.038 nM
Emax [31]: 112%

O=C(O)CC1CCn2c1cc1cc(OCc3ccc(C4CCCC4)c(C(F)(F)F)c3)ccc12 (racemic)
EC50 [4]: 0.095 nM

N#Cc1cc(COc2ccc3c(c2)cc2n3CCC2CC(=O)O)ccc1C1CCCC1 (racemic)
EC50 [4]: 0.49 nM
Emax [9]: 92%

O=C(O)CC1CCn2c1cc1cc(OCc3ccc(Cl)c(C(F)(F)F)c3)ccc12 (racemic)
EC50 [4]: 150 nM
Emax [9]: 116%

N#Cc1ccc(COc2ccc3c(c2)cc2n3CCC2CC(=O)O)cc1C(F)(F)F (racemic)
EC50 [4]: 83 nM
Emax [9]: 104%

COc1ccc(COc2ccc3c(c2)cc2n3CCC2CC(=O)O)cc1C#N (racemic)
EC50 [4]: 38 nM
Emax [9]: 122%

O=C(O)CC1CCn2c1cc1cc(OCc3ccc(OCF)c(C(F)(F)F)c3)ccc12 (racemic)
EC50 [4]: 6.7 nM
Emax [9]: 119%

CC(C)Oc1ccc(COc2ccc3c(c2)cc2n3CCC2CC(=O)O)cc1C(F)(F)F (racemic) [listing 1 of 2 here]
EC50 [4]: 0.15 nM

CC(C)Oc1ccc(COc2ccc3c(c2)cc2n3CCC2CC(=O)O)cc1C#N (racemic) [listing 1 of 2 here]
EC50 [4]: 0.15 nM

O=C(O)CC1CCn2c1cc1cc(OCc3ccc(OCC4CC4)c(C(F)(F)F)c3)ccc12 (racemic)
EC50 [4]: 1.1 nM
Emax [9]: 100%

CC(C)Oc1ccc(COc2ccc3c(c2)cc2n3CCC2CC(=O)O)cc1C#N (racemic) [listing 2 of 2 here]
Emax [9]: 105%

CC(C)Oc1ccc(COc2ccc3c(c2)cc2n3CCC2CC(=O)O)cc1C(F)(F)F (racemic) [listing 2 of 2 here]
Emax [9]: 112%

— ChEMBL document CHEMBL3352004, “(7-Benzyloxy-2,3-dihydro-1H-pyrrolo[1,2-a]indol-1-yl)acetic Acids as S1P1 Functional Antagonists” (ACS Med Chem Lett, 2014)
